Source: ChEMBL document CHEMBL4261652, “Modifying aroylhydrazone prochelators for hydrolytic stability and improved cytoprotection against oxidative stress” (Bioorg Med Chem, 2018)
Calls of active or inactive are those of the source. The rule behind the calls is not given here.

Assays:
[1] = system: ARPE-19; assay: Cytotoxicity against human ARPE19 cells up to 100 uM after 24 hrs by CellTiter-Blue assay; type: cell-based; conditions: arpe-19, 24 h
[2] = Iron chelating activity of the compound assessed as recovery of calcein fluorescence from calcein-Fe3+ complex by measuring iron binding constant at 4 uM measured after 2 hrs by fluorescence assay
Summary of the method: (§1)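 Compound at 100 μM in PBS pH 7.4, prepared fresh, either used directly or first incubated 12 h with 5 mM H2O2. Then brought to 4 μM with 2 μM Fe3+-calcein (preformed 4 h from ferric ammonium citrate and calcein) in PBS, equilibrated 2 h at 25 °C; emission read 485/535 nm, as percent of free calcein; n = 3.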

[3] = system: ARPE-19; assay: Cytoprotective activity against H2O2-induced oxidative stress in human ARPE19 cells at 25 to 50 uM pretreated for 5 hrs followed by H2O2-stimulation and measured after 19 hrs by CellTiter-Blue assay; type: functional, cell-based
Summary of the method: (§2)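 ARPE-19 cells grown to confluence in 1:1 DMEM/F12 with 10% FBS, 37 °C, 5% CO2; washed with MEM, pre-treated 5 h with compound, then H2O2 added to 200 μM final; viability read 19 h later by CellTiter-Blue, as percent of untreated control; triplicate runs, mean ± SD.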

[4] = system: ARPE-19; assay: Cytoprotective activity against paraquat-induced oxidative stress in human ARPE19 cells up to 100 uM pretreated for 5 hrs followed by paraquat-stimulation and measured after 48 hrs by CellTiter-Blue assay; type: functional, cell-based
[5] = Iron chelating activity of the compound assessed as recovery of calcein fluorescence from calcein-Fe3+ complex at 4 uM preincubated with H2O2 for 12 hrs followed by addition to calcein-Fe3+ complex measured after 2 hrs by fluorescence assay relative to control; summary of the method: as §1
[6] = Hydrolytic stability of compound in D2O/5% DMSO-d6 solvent at 500 uM after 1 hr by 1H-NMR spectroscopy; type: physicochemical
Summary of the method: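 1H NMR in D2O: prochelator at 500 μM with 5% DMSO-d6, or at 200 μM with 2% DMSO-d6, equilibrated 1 h before spectra; activation by H2O2 added to 25 mM final (10 mM in the 200 μM case), reacting 12 h; aromatic peaks integrated.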

[7] = Hydrolytic stability in PBS of pH 7.4 at 50 uM after 1 hr by UV-Vis spectrophotometric analysis; type: physicochemical; conditions: buffer, pH 7.4, 1 h
[8] = system: ARPE-19; assay: Cytoprotective activity against H2O2-induced oxidative stress in human ARPE19 cells up to 100 uM pretreated for 5 hrs followed by H2O2-stimulation and measured after 19 hrs by CellTiter-Blue assay; type: functional, cell-based; summary of the method: as §2
[9] = Solubility of the compound in aqueous buffer at >50 uM; type: physicochemical
[10] = Hydrolytic stability in PBS of pH 7.4 assessed as equilibrium constant for hydrolytic product formation after 1 hr measured at 1 min intervals over 30 mins by UV-Vis spectrophotometric analysis; type: physicochemical; conditions: buffer, pH 7.4, 1 h
Summary of the method: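 K measured by UV-Vis on equilibrated prochelator solutions in PBS pH 7.4 at several starting concentrations. Absorbances at 263 and 321 nm, with extinction coefficients from linear calibration plots, gave equilibrium concentrations of prochelator, hydrazide and aldehyde; K = [INH][FBA]/[prochelator].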

[11] = system: ARPE-19; assay: Cytotoxicity against human ARPE19 cells assessed as reduction in cell viability at 100 uM after 72 hrs by CellTiter-Blue assay; type: cell-based; conditions: arpe-19, 72 h
Summary of the method: (§3)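 Confluent ARPE-19 monolayers washed three times with MEM, then exposed 72 h to compound at 5–100 μM in MEM containing up to 1% DMSO; viability by CellTiter-Blue; triplicate runs, standard deviations.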

[12] = system: ARPE-19; assay: Cytotoxicity against human ARPE19 cells up to 100 uM over 72 hrs by CellTiter-Blue assay; type: cell-based; conditions: arpe-19, 72 h; summary of the method: as §3
[13] = system: ARPE-19; assay: Cytoprotective activity against H2O2-induced oxidative stress in human ARPE19 cells at 25 uM pretreated for 5 hrs followed by H2O2-stimulation and measured after 19 hrs by CellTiter-Blue assay; type: functional, cell-based; summary of the method: as §2
[14] = system: ARPE-19; assay: Cytoprotective activity against paraquat-induced oxidative stress in human ARPE19 cells assessed as cell viability at 100 uM pretreated for 5 hrs followed by paraquat-stimulation and measured after 48 hrs by CellTiter-Blue assay; type: functional; conditions: read-out: Activity
[15] = Hydrolytic stability of compound in D2O/5% DMSO-d6 solvent at 500 uM preincubated for 1 hr followed by H2O2 addition measured after 24 hrs by 1H-NMR spectroscopy; type: physicochemical; conditions: D2O/5% DMSO-d6 with H2O2 added; read-out: Stability
[16] = Hydrolytic stability in pH 7.4 PBS buffer at 100 uM by UV-Vis spectrophotometric analysis; type: physicochemical; conditions: pH 7.4, 100 µM, TDE = time-dependent effect
Summary of the method: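 UV-Vis monitoring of prochelator in PBS pH 7.4 at 1-min intervals over 30 min in 1-cm quartz cuvettes; hydrazide plus aldehyde (100 μM each) mixtures followed as reference.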

[17] = Iron chelating activity of the compound assessed as recovery of calcein fluorescence from calcein-Fe3+ complex by measuring iron binding constant at 4 uM preincubated with H2O2 for 12 hrs followed by addition to calcein-Fe3+ complex measured after 2 hrs by fluorescence assay; summary of the method: as §1
[18] = Cytotoxicity against rat H9c2 cells after 72 hrs by neutral red uptake assay; type: cell-based; conditions: read-out: TC50
[19] = system: ARPE-19; assay: Cytoprotective activity against paraquat-induced oxidative stress in human ARPE19 cells assessed as cell viability restoration at 100 uM after 48 hrs relative to control; type: functional
Summary of the method: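 ARPE-19 cells were grown to confluence in 1:1 DMEM/F12 with 10% FBS at 37 °C and 5% CO2, then washed with MEM. Cells were co-incubated in MEM with 10 mM paraquat plus compound for 48 h, with no pre-incubation step. Viability was read by CellTiter-Blue and expressed as % of the untreated MEM-only control. Triplicate runs, SD.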

[20] = system: ARPE-19; assay: Cytoprotective activity against paraquat-induced oxidative stress in human ARPE19 cells pretreated for 5 hrs followed by paraquat-stimulation and measured after 48 hrs by CellTiter-Blue assay; type: functional, cell-based
[21] = system: ARPE-19; assay: Cytotoxicity against human ARPE19 cells up to 100 uM after 72 hrs by CellTiter-Blue assay; type: cell-based; conditions: arpe-19, 72 h; summary of the method: as §3
[22] = Hydrolytic stability of compound in D2O/2% DMSO-d6 solvent at 200 uM preincubated for 1 hr followed by H2O2 addition measured after 24 hrs by 1H-NMR spectroscopy; type: physicochemical; conditions: D2O/2% DMSO-d6 with H2O2 added; read-out: Stability
[23] = Hydrolytic stability of compound in D2O/5% DMSO-d6 solvent at 200 uM after 1 hr by 1H-NMR spectroscopy; type: physicochemical; conditions: read-out: Stability

SMILES	Activity [2]	Activity [5]	Activity [1]	further results
Oc1ccccc1/C=N/NC(=S)Nc1ccccc1	inactive	–	Non-Toxic	–
CC1(C)OB(c2ccccc2/C=N/NC(=S)Nc2ccccc2)OC1(C)C	inactive	inactive	Non-Toxic	Activity [3]: Active; Activity [4]: inactive
COc1ccc(/C=N/NC(=O)c2ccncc2)c(O)c1	–	–	–	solubility [9]: Insoluble
COc1ccc(B2OC(C)(C)C(C)(C)O2)c(/C=N/NC(=O)c2ccncc2)c1	inactive	60%	Non-Toxic	remaining at 1 h, 500 µM ([6]; D2O/5% DMSO-d6, read-out: Stability): 85%; K [10]: 1.1 ×10⁻⁵ M; Activity [11]: 20%; Activity [12]: Toxic; Activity [13]: Active; viability at 100 µM [14]: 30%; remaining at 24 h, 500 µM [15]: 67%; Stability [16]: Tde
C/C(=N\NC(=O)c1ccncc1)c1ccccc1OCc1ccc(B2OC(C)(C)C(C)(C)O2)cc1	–	–	–	Activity [11]: 25%; CC50 at 72 h [18]: 37.1 µM; Activity [19]: 40%; Activity [20]: Dose-dependent effect
CC1(C)OB(c2cc3c(cc2/C=N/NC(=O)c2ccncc2)OCO3)OC1(C)C	inactive	75%	Non-Toxic	remaining at 24 h, 200 µM [22]: 45%; remaining at 1 h, 200 µM [23]: 80%; K [10]: 8 ×10⁻⁶ M; Activity [21]: Non-Toxic; Activity [13]: Active; Activity [20]: Dose-dependent effect; Stability [16]: Tde
CNC(=S)N/N=C/c1ccccc1B1OC(C)(C)C(C)(C)O1	inactive	inactive	Non-Toxic	Activity [8]: inactive

Further lines, with some results ahead:

Activity [2]	Activity [5]	SMILES	Activity [1]	further results
> 90%	–	COc1ccc(/C=N/NC(=O)c2cccnc2)c(O)c1	Non-Toxic	–
inactive	inactive	COc1ccc(/C=N/NC(=O)c2ccncc2)cc1B1OC(C)(C)C(C)(C)O1	Non-Toxic	Stability ([6]; 1 h, 500 µM): Stable; Stability [7]: Stable; Activity [4]: inactive; Activity [8]: inactive
inactive	inactive	O=C(N/N=C/c1ccc(Cl)cc1B(O)O)c1ccncc1	Non-Toxic	–
> 90%	–	O=C(N/N=C/c1ccccc1O)c1ccncc1 [SALINAZID]	Non-Toxic	log(activity) [17]: -23
inactive	inactive	COc1ccc(/C=N/NC(=O)c2cccnc2)c(B2OC(C)(C)C(C)(C)O2)c1	Non-Toxic	–
inactive	50%	CC1(C)OB(c2ccccc2/C=N/NC(=O)c2ccncc2)OC1(C)C	Non-Toxic	K [10]: 1.5 ×10⁻⁵ M; Activity [21]: Non-Toxic; Activity [3]: Active; Activity [4]: inactive
> 90%	–	COc1ccc(O)c(/C=N/NC(=O)c2ccncc2)c1	Non-Toxic	–
inactive	–	CNC(=S)N/N=C/c1ccccc1O	Non-Toxic	Activity [8]: inactive
